Experiment [1] is filed under the species Rattus norvegicus. Kind of experiment: Influence on 5-hydroxy tryptamine (5-HT) concentration in hippocampus region of brain. The class given is functional, organism-based. The procedure, abridged:
(§1)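 Male Sprague-Dawley rats (150-250 g) given 4 mg/kg sc; killed 30 min later. Brain regions dissected, weighed, homogenized in 0.01 N HClO4, kept on ice 15 min, centrifuged 13000g 2 min. Supernatant analysed by HPLC with electrochemical detection: C-18 reverse-phase column, 0.1 M sodium phosphate mobile phase with EDTA, octanesulfonic acid, 10% MeOH, pH 3.8; glassy carbon electrode at +0.65. Compared with untreated controls by ANOVA and multiple regression.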

The species named for experiment [2] is Rattus norvegicus. Kind of experiment: Influence on 5-hydroxyindoleacetic acid (5-HIAA)concentration in amygdala region of brain. The class given is functional, organism-based. An outline of the steps: as §1
The species entered for experiment [3] is Rattus norvegicus. The experiment can be described thus: Influence on 5-hydroxyindoleacetic acid (5-HIAA) concentration in parietal cortex region of brain. Type of experiment: functional, organism-based. An outline of the steps: as §1
Experiment [4] can be described thus: Ratio of 5-HT concentration to 5-HIAA concentration in hypothalamus region of brain. Type of experiment: functional. An outline of the steps: as §1
For experiment [5], the species on record is Rattus norvegicus. The experiment can be described thus: Influence on 5-hydroxyindoleacetic acid (5-HIAA) concentration in frontal cortex region of brain. The class given is functional, organism-based. The procedure, abridged: as §1
The species entered for experiment [6] is Rattus norvegicus. Kind of experiment: Influence on 5-hydroxy tryptamine (5-HT) concentration in parietal cortex region of brain. The class given is functional, organism-based. An outline of the steps:
as §1

The species entered for experiment [7] is Rattus norvegicus. The experiment can be described thus: Influence on 5-hydroxy tryptamine (5-HT) concentration in caudate region of brain. The class given is functional, organism-based. An outline of the steps:
as §1

A short description of experiment [8]: Ratio of 5-HT concentration to 5-HIAA concentration in septum region of brain. Type of experiment: functional. An outline of the steps:
as §1

The species named for experiment [9] is Rattus norvegicus. Kind of experiment: Influence on 5-hydroxyindoleacetic acid (5-HIAA) concentration in hippocampus region of brain. Type of experiment: functional, organism-based. The procedure, abridged: as §1
The species entered for experiment [10] is Rattus norvegicus. The experiment can be described thus: Influence on 5-hydroxyindoleacetic acid (5-HIAA) concentration in hypothalamus region of brain. The class given is functional, organism-based. The procedure, abridged: as §1
The species entered for experiment [11] is Rattus norvegicus. Kind of experiment: Influence on 5-hydroxy tryptamine (5-HT) concentration in hypothalamus region of brain. The class given is functional, organism-based. The procedure, abridged:
as §1

A short description of experiment [12]: Ratio of 5-HT concentration to 5-HIAA concentration in frontal cortex region of brain. The class given is functional. The procedure, abridged: as §1
Experiment [13] can be described thus: Ratio of 5-HT concentration to 5-HIAA concentration in parietal cortex region of brain. The class given is functional. The procedure, abridged: as §1
The species named for experiment [14] is Rattus norvegicus. The experiment can be described thus: Influence on 5-hydroxyindoleacetic acid (5-HIAA) concentration in olfactory tubercle region of brain. The class given is functional, organism-based. The procedure, abridged: as §1
Experiment [15] is described as follows: Ratio of 5-HT concentration to 5-HIAA concentration in amygdala region of brain. The class given is functional. An outline of the steps: as §1
For experiment [16], the species on record is Rattus norvegicus. Kind of experiment: Influence on 5-hydroxyindoleacetic acid (5-HIAA) concentration in septum region of brain. Type of experiment: functional, organism-based. The procedure, abridged: as §1
For experiment [17], the species on record is Rattus norvegicus. Kind of experiment: Influence on 5-hydroxy tryptamine (5-HT) concentration in septum region of brain. The class given is functional, organism-based. The procedure, abridged:
as §1

Experiment [18] is filed under the species Rattus norvegicus. Kind of experiment: Influence on 5-hydroxy tryptamine (5-HT) concentration in frontal cortex region of brain. The class given is functional, organism-based. An outline of the steps: as §1
A short description of experiment [19]: Ratio of 5-HT concentration to 5-HIAA concentration in caudate region of brain. The class given is functional. The procedure, abridged: as §1
Experiment [20] is filed under the species Rattus norvegicus. Kind of experiment: Influence on 5-hydroxy tryptamine (5-HT) concentration in amygdala region of brain. The class given is functional, organism-based. The procedure, abridged:
as §1

The species entered for experiment [21] is Rattus norvegicus. The experiment can be described thus: Influence on 5-hydroxyindoleacetic acid (5-HIAA) concentration in caudate region of brain. The class given is functional, organism-based. The procedure, abridged: as §1
For experiment [22], the species on record is Rattus norvegicus. The experiment can be described thus: Influence on 5-hydroxy tryptamine (5-HT) concentration in olfactory tubercle region of brain. The class given is functional, organism-based. An outline of the steps:
as §1

A short description of experiment [23]: Ratio of 5-HT concentration to 5-HIAA concentration in hippocampus region of brain. The class given is functional. An outline of the steps:
as §1

Experiment [24] is described as follows: Ratio of 5-HT concentration to 5-HIAA concentration in olfactory tubercle region of brain. Type of experiment: functional. An outline of the steps:
as §1

As to `CCCN(CCC)C1CCc2cccc(O)c2C1` (centres undefined) [8-OH-DPAT], the Concentration amounted to 4.2 nM/g in the experiment listed under Rattus norvegicus [1]; 1 nM/g in the experiment listed under Rattus norvegicus [2]; 0.8 nM/g in the experiment filed under Rattus norvegicus [3]; 0.8 nM/g in the experiment filed under Rattus norvegicus [5]; 3.1 nM/g in the experiment listed under Rattus norvegicus [6]; 3.6 nM/g in the experiment filed under Rattus norvegicus [7]. Besides, the Concentration came out at 1.7 nM/g in the experiment filed under Rattus norvegicus [9]; 1.9 nM/g in the experiment listed under Rattus norvegicus [10]; 7.1 nM/g in the experiment listed under Rattus norvegicus [11]; 1.4 nM/g in the experiment filed under Rattus norvegicus [14]; 1.5 nM/g in the experiment listed under Rattus norvegicus [16]; 4.5 nM/g in the experiment listed under Rattus norvegicus [17]. The Concentration turned out to be 4.2 nM/g in the experiment listed under Rattus norvegicus [18], 4.9 nM/g in the experiment filed under Rattus norvegicus [20], 2.6 nM/g in the experiment filed under Rattus norvegicus [21] and 8.3 nM/g in the experiment filed under Rattus norvegicus [22]. For the same compound, the Ratio in experiment [4] came to 3.9; in experiment [8], 3; in experiment [12] it was 5.8; in experiment [13], 4.1; in experiment [15] it was 5.8; in [19] it was 1.5. Besides, the figures for the Ratio in [23] and in [24] were 2.5 and 5.9, respectively.

Source of the values: ChEMBL document CHEMBL1124286, “(R)-(-)-10-methyl-11-hydroxyaporphine: a highly selective serotonergic agonist” (1988).
